Measured values taken from ChEMBL document CHEMBL1121608, “Modification of the 5' position of purine nucleosides. 2. Synthesis and some cardiovascular properties of adenosine-5'-(N-substituted)carboxamides” (J Med Chem, 1980).

Test system: Canis familiaris
Test: Total time in minutes elapsed from the initiation of the change until return to the pretest value of blood pressure in coronary sinus of anesthetized dog at intravenous dosage of 0.01 mg/kg
Format: functional, Canis lupus familiaris
Conditions: not given

Structure (SMILES)	Duration [min]
CCNC(=O)[C@H]1O[C@@H](n2cnc3c(N)ncnc32)[C@H](O)[C@@H]1O [NECA]	120

Test system: Canis familiaris
Test: Total time in minutes elapsed from the initiation of the change until return to the pretest value of blood pressure in coronary sinus of anesthetized dog at intravenous dosage of 0.1 mg/kg
Format: functional, Canis lupus familiaris
Conditions: not given

Structure (SMILES)	Duration [min]
Nc1ncnc2c1ncn2[C@@H]1O[C@H](C(=O)NC2CCCC2)[C@@H](O)[C@H]1O	120
C=C(C)CNC(=O)[C@H]1OC(n2cnc3c(N)ncnc32)[C@H](O)[C@@H]1O (some centres not stated)	15
CCCONC(=O)[C@H]1OC(n2cnc3c(N)ncnc32)[C@H](O)[C@@H]1O (some centres not stated)	13
CCC(CC)NC(=O)[C@H]1OC(n2cnc3c(N)ncnc32)[C@H](O)[C@@H]1O (some centres not stated)	110

Test system: Canis familiaris
Test: Total time in minutes elapsed from the initiation of the change until return to the pretest value of blood pressure in coronary sinus of anesthetized dog at intravenous dosage of 1 mg/kg
Format: functional, Canis lupus familiaris
Conditions: not given

Structure (SMILES)	Duration [min]
C=CCNC(=O)[C@H]1O[C@@H](n2cnc3c(N)ncnc32)[C@H]2OC(C)(C)OC12 (some centres not stated)	30
CCCCCCNC(=O)[C@H]1OC(n2cnc3c(N)ncnc32)[C@H](O)[C@@H]1O (some centres not stated)	0

Test system: Canis familiaris
Test: Total time in minutes elapsed from the initiation of the change until return to the pretest value of heart rate in coronary sinus of anesthetized dog at intravenous dosage of 0.01 mg/kg
Format: functional, Canis lupus familiaris
Conditions: not given

Structure (SMILES)	Duration [min]
CCNC(=O)[C@H]1O[C@@H](n2cnc3c(N)ncnc32)[C@H](O)[C@@H]1O [NECA]	345

Test system: Canis familiaris
Test: Total time in minutes elapsed from the initiation of the change until return to the pretest value of heart rate in coronary sinus of anesthetized dog at intravenous dosage of 0.1 mg/kg
Format: functional, Canis lupus familiaris
Conditions: not given

Structure (SMILES)	Duration [min]
Nc1ncnc2c1ncn2[C@@H]1O[C@H](C(=O)NC2CCCC2)[C@@H](O)[C@H]1O	120
C=C(C)CNC(=O)[C@H]1OC(n2cnc3c(N)ncnc32)[C@H](O)[C@@H]1O (some centres not stated)	60
CCCONC(=O)[C@H]1OC(n2cnc3c(N)ncnc32)[C@H](O)[C@@H]1O (some centres not stated)	3
CCC(CC)NC(=O)[C@H]1OC(n2cnc3c(N)ncnc32)[C@H](O)[C@@H]1O (some centres not stated)	110

Test system: Canis familiaris
Test: Total time in minutes elapsed from the initiation of the change until return to the pretest value of heart rate in coronary sinus of anesthetized dog at intravenous dosage of 1 mg/kg
Format: functional, Canis lupus familiaris
Conditions: not given

Structure (SMILES)	Duration [min]
C=CCNC(=O)[C@H]1O[C@@H](n2cnc3c(N)ncnc32)[C@H]2OC(C)(C)OC12 (some centres not stated)	5
CCCCCCNC(=O)[C@H]1OC(n2cnc3c(N)ncnc32)[C@H](O)[C@@H]1O (some centres not stated)	6

Test system: Canis familiaris
Test: Total time in minutes elapsed from the initiation of the change until return to the pretest value of oxygen partial pressure in coronary sinus of anesthetized dog at intravenous dosage of 0.01 mg/kg
Format: functional, Canis lupus familiaris
Conditions: not given

Structure (SMILES)	Duration [min]
CCNC(=O)[C@H]1O[C@@H](n2cnc3c(N)ncnc32)[C@H](O)[C@@H]1O [NECA]	345

Test system: Canis familiaris
Test: Total time in minutes elapsed from the initiation of the change until return to the pretest value of oxygen partial pressure in coronary sinus of anesthetized dog at intravenous dosage of 0.1 mg/kg
Format: functional, Canis lupus familiaris
Conditions: not given

Structure (SMILES)	Duration [min]
Nc1ncnc2c1ncn2[C@@H]1O[C@H](C(=O)NC2CCCC2)[C@@H](O)[C@H]1O	120
C=C(C)CNC(=O)[C@H]1OC(n2cnc3c(N)ncnc32)[C@H](O)[C@@H]1O (some centres not stated)	60
CCCONC(=O)[C@H]1OC(n2cnc3c(N)ncnc32)[C@H](O)[C@@H]1O (some centres not stated)	60
CCC(CC)NC(=O)[C@H]1OC(n2cnc3c(N)ncnc32)[C@H](O)[C@@H]1O (some centres not stated)	110

Test system: Canis familiaris
Test: Total time in minutes elapsed from the initiation of the change until return to the pretest value of oxygen partial pressure in coronary sinus of anesthetized dog at intravenous dosage of 1 mg/kg
Format: functional, Canis lupus familiaris
Conditions: not given
Summary of the method: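 Open-chest anesthetized dogs given compound by intravenous injection. Coronary sinus PO2 was monitored, and duration was the total time in minutes from the onset of the change until return to the pretest value.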

Structure (SMILES)	Duration [min]
C=CCNC(=O)[C@H]1O[C@@H](n2cnc3c(N)ncnc32)[C@H]2OC(C)(C)OC12 (some centres not stated)	0
CCCCCCNC(=O)[C@H]1OC(n2cnc3c(N)ncnc32)[C@H](O)[C@@H]1O (some centres not stated)	40

Test system: Canis familiaris
Test: Tested for percent increase in coronary sinus partial pressure of oxygen (PO2) in open chest anesthetized dog at intravenous dosage of 0.01 mg/kg
Format: functional, Canis lupus familiaris
Conditions: not given

Structure (SMILES)	PO2 [%]
CCNC(=O)[C@H]1O[C@@H](n2cnc3c(N)ncnc32)[C@H](O)[C@@H]1O [NECA]	250

Test system: Canis familiaris
Test: Tested for percent increase in coronary sinus partial pressure of oxygen (PO2) in open chest anesthetized dog at intravenous dosage of 0.10 mg/kg
Format: functional, Canis lupus familiaris
Conditions: dose 0.1 mg/kg

Structure (SMILES)	PO2 [%]
Nc1ncnc2c1ncn2[C@@H]1O[C@H](C(=O)NC2CCCC2)[C@@H](O)[C@H]1O	83
C=C(C)CNC(=O)[C@H]1OC(n2cnc3c(N)ncnc32)[C@H](O)[C@@H]1O (some centres not stated)	38
CCCONC(=O)[C@H]1OC(n2cnc3c(N)ncnc32)[C@H](O)[C@@H]1O (some centres not stated)	52
CCC(CC)NC(=O)[C@H]1OC(n2cnc3c(N)ncnc32)[C@H](O)[C@@H]1O (some centres not stated)	28

Test system: Canis familiaris
Test: Tested for percent increase in coronary sinus partial pressure of oxygen (PO2) in open chest anesthetized dog at intravenous dosage of 1.00 mg/kg
Format: functional, Canis lupus familiaris
Conditions: not given

Structure (SMILES)	PO2 [%]
C=CCNC(=O)[C@H]1O[C@@H](n2cnc3c(N)ncnc32)[C@H]2OC(C)(C)OC12 (some centres not stated)	0
CCCCCCNC(=O)[C@H]1OC(n2cnc3c(N)ncnc32)[C@H](O)[C@@H]1O (some centres not stated)	100

Test system: Canis familiaris
Test: Tested for the percent increase in aortic blood pressure (BP) in open chest anesthetized dog at intravenous dosage of 0.10 mg/kg
Format: functional, Canis lupus familiaris, Artery
Conditions: dose 0.1 mg/kg
Summary of the method: (§1)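 Open-chest anesthetized dogs, compound given iv at the stated dose. Aortic blood pressure is reported as the change from the control (pre-dose) value. Other set-up follows the group's earlier cardiovascular protocol.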

Structure (SMILES)	BP [%]
Nc1ncnc2c1ncn2[C@@H]1O[C@H](C(=O)NC2CCCC2)[C@@H](O)[C@H]1O	12
C=C(C)CNC(=O)[C@H]1OC(n2cnc3c(N)ncnc32)[C@H](O)[C@@H]1O (some centres not stated)	1
CCCONC(=O)[C@H]1OC(n2cnc3c(N)ncnc32)[C@H](O)[C@@H]1O (some centres not stated)	1
CCC(CC)NC(=O)[C@H]1OC(n2cnc3c(N)ncnc32)[C@H](O)[C@@H]1O (some centres not stated)	9

Test system: Canis familiaris
Test: Tested for the percent increase in aortic blood pressure (BP) in open chest anesthetized dog at intravenous dosage of 1.00 mg/kg
Format: functional, Canis lupus familiaris, Artery
Conditions: not given
Summary of the method: as §1

Structure (SMILES)	BP [%]
C=CCNC(=O)[C@H]1O[C@@H](n2cnc3c(N)ncnc32)[C@H]2OC(C)(C)OC12 (some centres not stated)	14
CCCCCCNC(=O)[C@H]1OC(n2cnc3c(N)ncnc32)[C@H](O)[C@@H]1O (some centres not stated)	0

Test system: Canis familiaris
Test: tested for the percent increase in heart rate (HR) in open chest anesthetized dog at intravenous dosage of 0.10 mg/kg
Format: functional, Canis lupus familiaris
Conditions: dose 0.1 mg/kg

Structure (SMILES)	HR [%]
Nc1ncnc2c1ncn2[C@@H]1O[C@H](C(=O)NC2CCCC2)[C@@H](O)[C@H]1O	25
C=C(C)CNC(=O)[C@H]1OC(n2cnc3c(N)ncnc32)[C@H](O)[C@@H]1O (some centres not stated)	19
CCCONC(=O)[C@H]1OC(n2cnc3c(N)ncnc32)[C@H](O)[C@@H]1O (some centres not stated)	6
CCC(CC)NC(=O)[C@H]1OC(n2cnc3c(N)ncnc32)[C@H](O)[C@@H]1O (some centres not stated)	11

Test system: not listed separately
Test: Lethal dose in mice after intraperitoneal administration
Format: toxicity, organism-based
Conditions: mouse, in vivo, ip
Summary of the method: (§2)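 Male and female mice, three per dose group, were given the compound by the stated route in increments of 0.5 log doses. The LD50 was estimated as an approximate value.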

Structure (SMILES)	LD50 [mg/kg]
Nc1ncnc2c1ncn2[C@@H]1O[C@H](C(=O)NC2CCCC2)[C@@H](O)[C@H]1O	200
C=CCNC(=O)[C@H]1O[C@@H](n2cnc3c(N)ncnc32)[C@H]2OC(C)(C)OC12 (some centres not stated)	> 1000
CCCCCCNC(=O)[C@H]1OC(n2cnc3c(N)ncnc32)[C@H](O)[C@@H]1O (some centres not stated)	200
C=C(C)CNC(=O)[C@H]1OC(n2cnc3c(N)ncnc32)[C@H](O)[C@@H]1O (some centres not stated)	500
CCCONC(=O)[C@H]1OC(n2cnc3c(N)ncnc32)[C@H](O)[C@@H]1O (some centres not stated)	200
CCC(CC)NC(=O)[C@H]1OC(n2cnc3c(N)ncnc32)[C@H](O)[C@@H]1O (some centres not stated)	50
CCNC(=O)[C@H]1O[C@@H](n2cnc3c(N)ncnc32)[C@H](O)[C@@H]1O [NECA]	0.5

Test system: not listed separately
Test: Lethal dose in mice after peroral administration
Format: toxicity, organism-based
Conditions: mouse, in vivo, po
Summary of the method: as §2

Structure (SMILES)	LD50 [mg/kg]
Nc1ncnc2c1ncn2[C@@H]1O[C@H](C(=O)NC2CCCC2)[C@@H](O)[C@H]1O	200
C=CCNC(=O)[C@H]1O[C@@H](n2cnc3c(N)ncnc32)[C@H]2OC(C)(C)OC12 (some centres not stated)	> 1000
CCCCCCNC(=O)[C@H]1OC(n2cnc3c(N)ncnc32)[C@H](O)[C@@H]1O (some centres not stated)	500
C=C(C)CNC(=O)[C@H]1OC(n2cnc3c(N)ncnc32)[C@H](O)[C@@H]1O (some centres not stated)	> 1000
CCCONC(=O)[C@H]1OC(n2cnc3c(N)ncnc32)[C@H](O)[C@@H]1O (some centres not stated)	> 1000
CCC(CC)NC(=O)[C@H]1OC(n2cnc3c(N)ncnc32)[C@H](O)[C@@H]1O (some centres not stated)	> 300
CCNC(=O)[C@H]1O[C@@H](n2cnc3c(N)ncnc32)[C@H](O)[C@@H]1O [NECA]	5
